Assay results: ChEMBL document CHEMBL1811881, “Development of 3-substituted-androsterone derivatives as potent inhibitors of 17β-hydroxysteroid dehydrogenase type 3” (Bioorg Med Chem, 2011)

Key:
Assay type in all cases: cell-based
[1] = target: T1, 17-beta-hydroxysteroid dehydrogenase type 3 (Homo sapiens) (UniProt P37058); test: Inhibition of 17Beta-HSD3 expressed in homogenized HEK293 cells assessed as transformation of [14C]-4-androstene-3,17-dione into [14C]-testosterone in presence of NADPH at 0.01 uM
T1 sequence (whole entry): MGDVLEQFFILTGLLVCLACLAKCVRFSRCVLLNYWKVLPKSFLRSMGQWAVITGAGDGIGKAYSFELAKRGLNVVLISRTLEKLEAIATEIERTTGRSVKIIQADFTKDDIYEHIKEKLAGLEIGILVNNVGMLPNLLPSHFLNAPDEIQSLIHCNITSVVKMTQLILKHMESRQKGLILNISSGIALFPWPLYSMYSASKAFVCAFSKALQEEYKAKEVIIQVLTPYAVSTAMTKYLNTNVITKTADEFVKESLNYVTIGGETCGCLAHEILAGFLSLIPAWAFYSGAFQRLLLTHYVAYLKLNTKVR
In short: (§1)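 HEK-293 cells overexpressing 17β-HSD3 were briefly homogenized. The enzyme assay measured conversion of 50 nM [4-14C]-4-androstene-3,17-dione to [14C]-testosterone with NADPH in excess (5 mM). Inhibitor was dissolved in ethanol, and the ethanol-only control was used to derive % inhibition at each concentration. Error 10%.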

[2] = target: T1, 17-beta-hydroxysteroid dehydrogenase type 3 (Homo sapiens); test: Inhibition of 17Beta-HSD3 expressed in intact HEK293 cells assessed as transformation of [14C]-4-androstene-3,17-dione into [14C]-testosterone in presence of NADPH at 0.1 uM after 1 hr incubation
In short: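 HEK-293 cells were grown in MEM with 10% FBS at 37 °C under 5% CO2, seeded at 200,000 cells/well, and transfected with 2 µg/well of a 17β-HSD3 expression plasmid. Intact cells then got 50 nM [4-14C]-4-androstene-3,17-dione plus inhibitor in ethanol (0.5% v/v) for 1 h. Radiolabelled steroids were extracted from the medium and quantified. Triplicate; % transformation was used to derive IC50.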

[3] = target: T1, 17-beta-hydroxysteroid dehydrogenase type 3 (Homo sapiens); test: Inhibition of 17Beta-HSD3 expressed in homogenized HEK293 cells assessed as transformation of [14C]-4-androstene-3,17-dione into [14C]-testosterone in presence of NADPH at 0.1 uM; in short: as §1
[4] = target: T1, 17-beta-hydroxysteroid dehydrogenase type 3 (Homo sapiens); test: Inhibition of 17Beta-HSD3 expressed in homogenized HEK293 cells assessed as transformation of [14C]-4-androstene-3,17-dione into [14C]-testosterone in presence of NADPH at 1 uM; in short: as §1

Row | SMILES | inhibition [1] | inhibition [2] | inhibition [3] | inhibition [4]
1 | C[C@]12CC[C@@]3(C[C@@H]1CC[C@@H]1[C@@H]2CC[C@]2(C)C(=O)CC[C@@H]12)CN(Cc1ccccc1C(F)(F)F)C(=O)O3 | 17% | 35% | 81% | –
2 | C[C@]12CC[C@](O)(CN3CCN(S(=O)(=O)c4ccc(C(F)(F)F)cc4)CC3)C[C@@H]1CC[C@@H]1[C@@H]2CC[C@]2(C)C(=O)CC[C@@H]12 | 21% | 34% | 78% | –
3 | C[C@@H]1CN(Cc2cc(C(F)(F)F)ccc2C(F)(F)F)[C@@H](C)CN1C[C@@]1(O)CC[C@@]2(C)[C@@H](CC[C@@H]3[C@@H]2CC[C@]2(C)C(=O)CC[C@@H]32)C1 | 16% | 23% | 71% | –
4 | C[C@@H]1CN(Cc2ccccc2C(F)(F)F)[C@@H](C)CN1C[C@@]1(O)CC[C@@]2(C)[C@@H](CC[C@@H]3[C@@H]2CC[C@]2(C)C(=O)CC[C@@H]32)C1 | 22% | 36% | 85% | –
5 | C[C@]12CC[C@](O)(CN3CCN(S(=O)(=O)c4ccccc4C(F)(F)F)CC3)C[C@@H]1CC[C@@H]1[C@@H]2CC[C@]2(C)C(=O)CC[C@@H]12 | 45% | 63% | 92% | –
6 | C[C@]12CC[C@@]3(C[C@@H]1CC[C@@H]1[C@@H]2CC[C@]2(C)C(=O)CC[C@@H]12)CN(Cc1cccc(C(F)(F)F)c1)C(=O)O3 | 16% | 36% | 80% | –
7 | C[C@]12CC[C@](O)(CN3CCN(C(=O)c4ccc(C(F)(F)F)cc4)CC3)C[C@@H]1CC[C@@H]1[C@@H]2CC[C@]2(C)C(=O)CC[C@@H]12 | 22% | 56% | 84% | –
8 | C[C@]12CC[C@](O)(CN3CCN(Cc4ccccc4C(F)(F)F)CC3)C[C@@H]1CC[C@@H]1[C@@H]2CC[C@]2(C)C(=O)CC[C@@H]12 | 18% | 20% | 86% | –
9 | C[C@]12CC[C@@]3(C[C@@H]1CC[C@@H]1[C@@H]2CC[C@]2(C)C(=O)CC[C@@H]12)CN(CCC(CN1CCOCC1)OC(=O)CCC1CCCC1)C(=O)O3 (some centres undefined) | 2% | 49% | 79% | 94%
10 | C[C@]12CC[C@](O)(CN3CCN(Cc4ccc(C(F)(F)F)cc4)CC3)C[C@@H]1CC[C@@H]1[C@@H]2CC[C@]2(C)C(=O)CC[C@@H]12 | 14% | 33% | 81% | –
11 | COc1cccc(CN2CCN(C[C@@]3(O)CC[C@@]4(C)[C@@H](CC[C@@H]5[C@@H]4CC[C@]4(C)C(=O)CC[C@@H]54)C3)CC2)c1 | 21% | 47% | 83% | –
12 | C[C@@H]1CN(Cc2cc(C(F)(F)F)cc(C(F)(F)F)c2)[C@@H](C)CN1C[C@@]1(O)CC[C@@]2(C)[C@@H](CC[C@@H]3[C@@H]2CC[C@]2(C)C(=O)CC[C@@H]32)C1 | 25% | 16% | 74% | –
13 | Cc1ccc(CN2C[C@]3(CC[C@@]4(C)[C@@H](CC[C@@H]5[C@@H]4CC[C@]4(C)C(=O)CC[C@@H]54)C3)OC2=O)cc1 | 17% | 38% | 81% | 93%
14 | C[C@@H]1CN(S(=O)(=O)c2cccc(C(F)(F)F)c2)[C@@H](C)CN1C[C@@]1(O)CC[C@@]2(C)[C@@H](CC[C@@H]3[C@@H]2CC[C@]2(C)C(=O)CC[C@@H]32)C1 | 32% | 77% | 91% | –
15 | COc1ccc(CN2C[C@]3(CC[C@@]4(C)[C@@H](CC[C@@H]5[C@@H]4CC[C@]4(C)C(=O)CC[C@@H]54)C3)OC2=O)cc1 | 5% | 43% | 84% | 93%
16 | C[C@]12CC[C@@]3(C[C@@H]1CC[C@@H]1[C@@H]2CC[C@]2(C)C(=O)CC[C@@H]12)CN(CCO)C(=O)O3 | 0% | 16% | 9% | 38%
17 | CCCN(CCC)CCN1C[C@]2(CC[C@@]3(C)[C@@H](CC[C@@H]4[C@@H]3CC[C@]3(C)C(=O)CC[C@@H]43)C2)OC1=O | 0% | 8% | 10% | 62%
18 | C[C@@H]1CN(Cc2ccc(C(F)(F)F)cc2)[C@@H](C)CN1C[C@@]1(O)CC[C@@]2(C)[C@@H](CC[C@@H]3[C@@H]2CC[C@]2(C)C(=O)CC[C@@H]32)C1 | 14% | 36% | 87% | –

Row | SMILES | inhibition [1] | inhibition [2] | inhibition [3] | inhibition [4]
19 | C[C@]12CC[C@@]3(C[C@@H]1CC[C@@H]1[C@@H]2CC[C@]2(C)C(=O)CC[C@@H]12)CN(Cc1ccc(C(F)(F)F)cc1)C(=O)O3 | 25% | 43% | 80% | –
20 | C[C@]12CC[C@@]3(C[C@@H]1CC[C@@H]1[C@@H]2CC[C@]2(C)C(=O)CC[C@@H]12)CN(CCN1CCCCC1)C(=O)O3 | 0% | 10% | 0% | 21%
21 | C[C@]12CC[C@](O)(CN3CCN(C(=O)c4ccccc4)CC3)C[C@@H]1CC[C@@H]1[C@@H]2CC[C@]2(C)C(=O)CC[C@@H]12 | 17% | 50% | 76% | –
22 | C[C@]12CC[C@](O)(CN3CCN(Cc4cc(C(F)(F)F)cc(C(F)(F)F)c4)CC3)C[C@@H]1CC[C@@H]1[C@@H]2CC[C@]2(C)C(=O)CC[C@@H]12 | 25% | 25% | 83% | –
23 | C[C@]12CC[C@](O)(CN3CCN(Cc4cc(C(F)(F)F)ccc4C(F)(F)F)CC3)C[C@@H]1CC[C@@H]1[C@@H]2CC[C@]2(C)C(=O)CC[C@@H]12 | 18% | 12% | 85% | –
24 | C[C@@H]1CN(S(=O)(=O)c2ccc(C(F)(F)F)cc2)[C@@H](C)CN1C[C@@]1(O)CC[C@@]2(C)[C@@H](CC[C@@H]3[C@@H]2CC[C@]2(C)C(=O)CC[C@@H]32)C1 | 79% | 47% | 92% | –
25 | COc1cccc(CN2C[C@@H](C)N(C[C@@]3(O)CC[C@@]4(C)[C@@H](CC[C@@H]5[C@@H]4CC[C@]4(C)C(=O)CC[C@@H]54)C3)C[C@@H]2C)c1 | 19% | 50% | 87% | –
26 | C[C@]12CC[C@@]3(C[C@@H]1CC[C@@H]1[C@@H]2CC[C@]2(C)C(=O)CC[C@@H]12)CN(Cc1cc(C(F)(F)F)cc(C(F)(F)F)c1)C(=O)O3 | 12% | 35% | 66% | –
27 | C[C@@H]1CN(C(=O)c2cccc(C(F)(F)F)c2)[C@@H](C)CN1C[C@@]1(O)CC[C@@]2(C)[C@@H](CC[C@@H]3[C@@H]2CC[C@]2(C)C(=O)CC[C@@H]32)C1 | 28% | 70% | 89% | –
28 | C[C@]12CC[C@](O)(CN3CCN(Cc4ccc(C(F)(F)F)cc4C(F)(F)F)CC3)C[C@@H]1CC[C@@H]1[C@@H]2CC[C@]2(C)C(=O)CC[C@@H]12 | 22% | 16% | 75% | –
29 | C[C@@H]1CN(C(=O)C2CCCCC2)[C@@H](C)CN1C[C@@]1(O)CC[C@@]2(C)[C@@H](CC[C@@H]3[C@@H]2CC[C@]2(C)C(=O)CC[C@@H]32)C1 | 24% | 77% | 90% | –
30 | C[C@@H]1CN(Cc2ccc(C(F)(F)F)cc2C(F)(F)F)[C@@H](C)CN1C[C@@]1(O)CC[C@@]2(C)[C@@H](CC[C@@H]3[C@@H]2CC[C@]2(C)C(=O)CC[C@@H]32)C1 | 15% | 21% | 71% | –
31 | C[C@@H]1CN(C(=O)c2ccc(C(F)(F)F)cc2)[C@@H](C)CN1C[C@@]1(O)CC[C@@]2(C)[C@@H](CC[C@@H]3[C@@H]2CC[C@]2(C)C(=O)CC[C@@H]32)C1 | 17% | 61% | 91% | –
32 | C[C@]12CC[C@](O)(CN3CCN(Cc4cccc(C(F)(F)F)c4)CC3)C[C@@H]1CC[C@@H]1[C@@H]2CC[C@]2(C)C(=O)CC[C@@H]12 | 51% | 52% | 88% | –
33 | C[C@]12CC[C@@]3(C[C@@H]1CC[C@@H]1[C@@H]2CC[C@]2(C)C(=O)CC[C@@H]12)CN(Cc1ccc(C(F)(F)F)nc1)C(=O)O3 | 3% | 36% | 65% | –
34 | C[C@@H]1CN(C(=O)c2ccccc2)[C@@H](C)CN1C[C@@]1(O)CC[C@@]2(C)[C@@H](CC[C@@H]3[C@@H]2CC[C@]2(C)C(=O)CC[C@@H]32)C1 | 24% | 78% | 87% | –
35 | C[C@]12CC[C@](O)(CN3CCN(C(=O)c4cccc(C(F)(F)F)c4)CC3)C[C@@H]1CC[C@@H]1[C@@H]2CC[C@]2(C)C(=O)CC[C@@H]12 | 10% | 91% | 92% | –
36 | C[C@]12CC[C@](O)(CN3CCN(C(=O)c4ccccc4C(F)(F)F)CC3)C[C@@H]1CC[C@@H]1[C@@H]2CC[C@]2(C)C(=O)CC[C@@H]12 | 31% | 62% | 86% | –
